UPR XBP1 act = activators of adaptive arm of unfolded protein response (XBP1); activation, % at 20 µM; 330,000 tested, 0.33% active; CHO-XBP1 luciferase reporter, IRE1-XBP1 UPR activation, luminescence; percent of tunicamycin response, DMSO as zero;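 active = versus positive control, 20 µM dose yields 30% or more activation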
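Test system: CHO-XBP1 luciferase reporter cells | Buffer or medium: Serum-containing F12 medium, 10% FBS | Schedule: 6 h compound exposure at 37 °C, 5% CO2 | Detection: Steady-Glo luciferase glow luminescence, 10 min after reagent addition | Read-out basis: Activation, % of tunicamycin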
Apaf1 inhib = blocks human Apaf-1 apoptosome activity; O14727; reconstituted apoptosome caspase-3 activity, DEVD-Rh110 fluorescence; 330,000 tested, 0.71% active; inhibition, % at 20 µM; AID 489030; active = inhibition of at least 40% at 20 µM
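Assay system – apoptosome proteins · Medium – Hepes buffer, pH 7.5 · Also added – cytochrome c with DEVD-Rh110 · Timing – 30 min compound preincubation, 50 min activation, room temperature · Detection – Rh110 fluorescence, excitation 480 nm, emission 540 nm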
Mdm2 MdmX PPI = disrupts the human Mdm2-MdmX interaction | O15151+Q00987 | SaOS-2 split-luciferase Mdm2/MdmX complementation, luminescence | inhibition, % at 8 µM | 330,000 tested, 3% active | AID 485346;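 active = inhibition of at least 50% at 8 µM in the primary screen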
Target sequence (O15151 whole entry, looked up): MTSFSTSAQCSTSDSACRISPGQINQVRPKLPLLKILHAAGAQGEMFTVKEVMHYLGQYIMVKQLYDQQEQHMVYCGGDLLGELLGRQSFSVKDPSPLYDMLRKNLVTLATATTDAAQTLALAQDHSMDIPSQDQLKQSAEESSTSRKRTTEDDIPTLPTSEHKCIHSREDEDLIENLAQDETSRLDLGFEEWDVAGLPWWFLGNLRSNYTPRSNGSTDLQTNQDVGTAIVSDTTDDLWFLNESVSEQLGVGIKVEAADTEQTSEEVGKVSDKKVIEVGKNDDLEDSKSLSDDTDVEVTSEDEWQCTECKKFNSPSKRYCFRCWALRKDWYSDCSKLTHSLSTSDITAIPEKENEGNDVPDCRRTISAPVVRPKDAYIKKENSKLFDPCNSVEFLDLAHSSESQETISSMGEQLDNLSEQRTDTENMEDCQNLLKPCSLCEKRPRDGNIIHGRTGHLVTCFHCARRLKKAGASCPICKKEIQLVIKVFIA
Target sequence (Q00987 whole entry, looked up): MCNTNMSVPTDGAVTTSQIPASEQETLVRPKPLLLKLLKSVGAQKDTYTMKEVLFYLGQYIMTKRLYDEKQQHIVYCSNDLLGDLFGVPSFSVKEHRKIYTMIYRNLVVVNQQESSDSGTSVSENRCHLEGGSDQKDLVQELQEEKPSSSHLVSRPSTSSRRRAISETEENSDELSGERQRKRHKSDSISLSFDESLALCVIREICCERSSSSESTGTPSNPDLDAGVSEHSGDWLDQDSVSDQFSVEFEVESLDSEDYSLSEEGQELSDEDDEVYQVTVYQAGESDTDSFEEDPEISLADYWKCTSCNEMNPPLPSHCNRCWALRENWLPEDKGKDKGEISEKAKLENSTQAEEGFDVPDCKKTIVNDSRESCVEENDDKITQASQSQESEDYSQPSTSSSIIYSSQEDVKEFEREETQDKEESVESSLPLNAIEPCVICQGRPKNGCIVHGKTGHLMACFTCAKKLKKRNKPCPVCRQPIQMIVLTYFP
UPR CHOP act = activators of apoptotic arm of unfolded protein response (CHOP). CHO-CHOP luciferase reporter, UPR activation, luminescence; percent of tunicamycin response over DMSO baseline. activation, % at 10 µM. 330,000 tested, 0.34% active. AID 449763;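 active = at 10 µM dose, activation of 40% or more, normalized to positive control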
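assay system = CHO CHOP reporter cells | amount = 500 CHO-CHOP cells per well | buffer or medium = F12 with 10% FBS | incubation = 16-18 h cell attachment, then 6 h compound exposure, 37 °C | detection = luminescence read with Steady-Glo | read-out = percent activation relative to tunicamycin control | controls = tunicamycin high control, DMSO low control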
UBC13 polyUb = inhibitors of human UBC13 polyubiquitin chain formation; TR-FRET; inhibition, % at 20 µM; 330,000 tested, 0.47% active; AID 485273; in the data active = inhibition above about 45%, passing the limit was not always enough
Casp3 counter = inhibits human caspase-3 in UBC13 counter-screen | shares compounds with UBC13 polyUb | Recombinant caspase-3, Caspase-Glo 3/7 luminescence, 60 min | inhibition, % at 20 µM | 1,400 tested, 4% active;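 active = mean inhibition across replicates above about 26%, limit read from the data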
UBC13 confirm = human UBC13 polyubiquitin inhibition, confirmed | shares compounds with UBC13 polyUb | UBC13 polyubiquitination, TR-FRET, biochemical | inhibition, % at 10 µM | 1,400 tested, 68% active; in the data active = inhibition above about 45%
Mdm2 MdmX conf = human Mdm2/MdmX binding inhibition, confirmed; shares compounds with Mdm2 MdmX PPI; luminescent assay; inhibition, % at 8 µM; 10,000 tested, 55% active; in the data active = inhibition above about 40%
Full FLuc ctr = counter-screen for Mdm2/MdmX inhibitors: full-length luciferase; shares compounds with Mdm2 MdmX PPI; SaOS-2 full-length luciferase counterscreen, luminescence; inhibition, % at 8 µM; 6,200 tested, 77% active;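 active = mean inhibition at 8 µM reaching about 37%, which flags the compound as non-specific, limit read from the data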;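 note: p53-null SaOS-2 cells with luciferase driven by a doxycycline-inducible promoter; compound on cells about two nights before reading with doxycycline added after day one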
Apaf-1 inh conf2 = Apaf-1 inhibition, single-dose confirmed. shares compounds with Apaf1 inhib. reconstituted apoptosome, caspase-3 DEVD-Rh110 fluorescence. inhibition, % at 20 µM. 1,800 tested, 25% active;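 active = mean inhibition of at least 40% at 20 µM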
Rh110 quench = counter-screen for Apaf-1 inhibitors: fluorescence interference. shares compounds with Apaf1 inhib. Rh110 fluorescence interference, quenched caspase reaction. activation (fluorescence interference), % at 20 µM. 1,800 tested, under 10 active. AID 504615;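 active = signal rise of 40% or more at 20 µM, treated as a fluorescence artifact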
Apaf1 inh interf = counter-screen for Apaf-1 inhibitors: fluorescence interference, dose response; shares compounds with Apaf1 inhib; fluorescence interference counterscreen, Apaf-1 assay format; IC50, µM; 460 tested, under 10 active; AID 588538; call rule not given here
Each line names hits and unclear results; the compound was inactive in the other large screens (follow-up assays come after a bar, where shown). Compounds with a hit are over-represented: about 4.1% of the library has one in this group of screens.

CCCCCc1ccc(OCCCC[n+]2ccccc2)c(CCCCC)c1	Apaf1 inhib 58.8, Mdm2 MdmX PPI 87.4, UBC13 polyUb 59.1 | Casp3 counter inactive | UBC13 confirm 84.4 | Mdm2 MdmX conf 76.7 | Full FLuc ctr inactive | Apaf-1 inh conf2 inactive | Rh110 quench inactive
N#Cc1ccccc1NCc1ccccc1	none
CC(=O)Nc1ccc(S(=O)(=O)N(C)c2ccc(OCCOc3ccccc3F)cc2)cc1	none
COc1ccc2[nH]c3c(c2c1)CCN1C(=O)C(CC(=O)NC(C)(C)C)C[C@H](C(=O)N2CCOCC2)[C@@]31CCC1CCCC1 (stereo partly specified)	none (no result: UBC13 polyUb)
CCn1c(=O)c(C(=O)CN2CCN(S(=O)(=O)c3ccccc3)CC2)c(N)n(Cc2ccccc2)c1=O	none
CC(NC(=O)COC(=O)C1CCCCC1)c1ccccc1 (stereo unspecified)	none
OCCN1CCN(CCCN2c3ccccc3Sc3ccc(Cl)cc32)CC1	Apaf1 inhib 45.7, UBC13 polyUb 90.3 | Casp3 counter inactive | UBC13 confirm 98.9 | Apaf-1 inh conf2 inactive | Rh110 quench inactive
CN(C)CCCNc1cc(C(C)(C)C)nc2c(-c3ccc(Cl)cc3)cnn12	Apaf1 inhib 58.3, Mdm2 MdmX PPI 97.7, UBC13 polyUb 88.7 | Casp3 counter inactive | UBC13 confirm 94.7 | Mdm2 MdmX conf 71.7 | Full FLuc ctr 50.5 | Apaf-1 inh conf2 inactive | Rh110 quench inactive
O=S(=O)(Nc1ccc(N2CCOCC2)cc1)c1cccs1	none
COc1cc(OC)cc(-c2sc3ccc(OC)cc3c2C#CC2(N)CCCCC2)c1	Apaf1 inhib 67.2, Mdm2 MdmX PPI 95.7, UBC13 polyUb 83.8 | Casp3 counter inactive | UBC13 confirm 76.7 | Mdm2 MdmX conf inactive | Apaf-1 inh conf2 inactive | Rh110 quench inactive
COc1ccc(-c2nc(C#N)c(N3CCCCCC3)o2)cc1OC	none
COCC(=O)O[C@]1(CCN(C)CCCc2nc3ccccc3[nH]2)CCc2cc(F)ccc2[C@@H]1C(C)C	Apaf1 inhib 54.3, Mdm2 MdmX PPI 93.0, UBC13 polyUb 66.7 | Casp3 counter inactive | UBC13 confirm 60.2 | Mdm2 MdmX conf 53.2 | Full FLuc ctr 36.4 | Apaf-1 inh conf2 inactive | Rh110 quench inactive
Cc1ccc(C)c(S(=O)(=O)NCc2ccc(C(=O)NCc3ccccn3)cc2)c1	none
C[C@@H]1CC2OC(=O)[C@@]3(C)C(=O)CC[C@@](C)(C23)[C@@]1(O)CCc1ccoc1 (stereo partly specified)	none
Cc1ccc(CN2CCNC(=O)C2CC(=O)N(C)C2CCCCC2)cc1 (stereo unspecified)	none
COc1ccc(C(c2c(C)n(C)n(-c3ccccc3)c2=O)c2c(C)n(C)n(-c3ccccc3)c2=O)cc1OC	none
OCCN1CCN(CC/C=C2/c3ccccc3Sc3ccc(Cl)cc32)CC1	Apaf1 inhib 43.4, Mdm2 MdmX PPI 60.8, UBC13 polyUb 74.5 | Casp3 counter inactive | UBC13 confirm 60.1 | Mdm2 MdmX conf inactive | Apaf-1 inh conf2 inactive | Rh110 quench inactive
C[C@@H](CN1C2=NC[C@H](Cc3ccccc3)N2C[C@H]1Cc1ccc(O)cc1)NC(=O)CCC1CCCCC1	Apaf1 inhib 40.7, UBC13 polyUb 65.6 | Casp3 counter inactive | UBC13 confirm inactive | Apaf-1 inh conf2 inactive | Rh110 quench inactive
CCC[C@@H](CN1CCC[C@H]1CN1C(N)=NC[C@H]1C(C)C)N1C[C@@H](Cc2ccccc2)N(CCCC2CCCC2)C1=N	Apaf1 inhib 45.6, UBC13 polyUb 64.7 | Casp3 counter inactive | UBC13 confirm 46.7 | Apaf-1 inh conf2 inactive | Rh110 quench inactive
Cc1cc(C)n(-c2cccc3cccnc23)n1	none
Cc1cc(F)ccc1NCC(=O)Nc1ccccc1Br	none
CC(NC(=O)Cc1ccc(F)cc1)C(c1cccs1)N1CCN(C)CC1 (stereo unspecified)	none
Cc1ccc(-n2c(C(C)C)nc3oc4ccccc4c(=O)c3c2=O)cc1	none
CCCCCc1ccc(OCCCC[n+]2cccc(C)c2)c(CCCCC)c1	Apaf1 inhib 61.0, Mdm2 MdmX PPI 83.3, UBC13 polyUb 59.4 | Casp3 counter inactive | UBC13 confirm 89.7 | Mdm2 MdmX conf 90.0 | Full FLuc ctr 59.8 | Apaf-1 inh conf2 40.2 | Rh110 quench inactive | Apaf1 inh interf inactive
CC(C)C[C@@H]1CN=C(N)N1C[C@@H]1CCCN1C[C@@H](C(C)C)N1C[C@@H](Cc2ccccc2)N(CCCC2CCCC2)C1=N	Apaf1 inhib 54.8, UBC13 polyUb 78.1 | Casp3 counter inactive | UBC13 confirm 76.5 | Apaf-1 inh conf2 inactive | Rh110 quench inactive
Oc1ccc(C[C@@H]2CNCCN2CCC23CC4CC(CC(C4)C2)C3)cc1	Apaf1 inhib 47.0, Mdm2 MdmX PPI 73.0, UBC13 polyUb 58.1 | Casp3 counter inactive | UBC13 confirm inactive | Mdm2 MdmX conf inactive | Full FLuc ctr 63.9 | Apaf-1 inh conf2 inactive | Rh110 quench inactive
CCC(C)(C)c1ccc(OCCCC[n+]2ccccc2)c(C(C)(C)CC)c1	Apaf1 inhib 50.8, Mdm2 MdmX PPI 83.5, UBC13 polyUb 65.5 | Casp3 counter inactive | UBC13 confirm 97.8 | Mdm2 MdmX conf 94.1 | Full FLuc ctr 56.0 | Apaf-1 inh conf2 inactive | Rh110 quench inactive
O=C(O)c1ccc(Cl)c(S(=O)(=O)Nc2ccccc2C(=O)Nc2ccc(Cl)cc2)c1	none
CCN(CC)CCNC(=O)c1ccc(NC(=O)c2cn(-c3ccc(F)cc3)nc2-c2cccc(OC)c2)cc1	Apaf1 inhib 45.1, Mdm2 MdmX PPI 96.4, UBC13 polyUb 92.0 | Casp3 counter inactive | UBC13 confirm 115.2 | Mdm2 MdmX conf 58.2 | Full FLuc ctr inactive | Apaf-1 inh conf2 inactive | Rh110 quench inactive
Cc1onc(-c2c(F)cccc2Cl)c1C(=O)Nc1nnc(C(F)(F)F)s1	UBC13 polyUb inconclusive

Screens deposited in PubChem BioAssay by Sanford-Burnham Center for Chemical Genomics.
